The values below come from ChEMBL document CHEMBL4513216, “Probing the Open Global Health Chemical Diversity Library for Multistage-Active Starting Points for Next-Generation Antimalarials” (ACS Infect Dis, 2020).

The data set in a line: Toxicity liver stage against HepG2, at 10uM. It is filed as cell-based. Set-up: test concentration 10 uM, cell line HepG2-A16-CD81EGFP. Conditions: human, HepG2-A16-CD81EGFP cells; read-out: INHIBITION
Summed up:
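Uninfected HepG2-A16-CD81EGFP cells, 3 × 10^3 per well, 1536-well, plated on prespotted compound at 10 μM final, parasite-free screening media added to match infected plates; puromycin 10 μM positive, DMSO 0.5% negative; run in parallel with 48 h PbLuc assay at 37 °C, 5% CO2; viability by CellTiter-Glo luminescence, normalized to controls.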
Consider `CN1CC[C@H](c2nnc(-c3cncn3C)o2)C1`, for which the cytotoxicity at 10 µM is -2.88%.

On to `CC(=O)N1N=C(COc2ccc3c(c2)OCO3)OC1c1cccc(Cl)c1` (stereo not given), for which the cytotoxicity at 10 µM is -1.77%.

On to `CC(=O)NC1CCCc2c1[nH]c1ccc(F)cc21` (stereo not given), for which the cytotoxicity at 10 µM was -4.41%.

As for `Cc1nnsc1C(=O)NCCn1ccc(-c2ccncc2)n1`, the cytotoxicity at 10 µM was found to be 1.92%.

On to `COc1cccc(CC(=O)N2CCc3ncnc(C)c3CC2)c1`, for which the cytotoxicity at 10 µM is -1.59%.

`CCCS(=O)(=O)N1C[C@@H]2COC[C@@H](Cc3nc(C)no3)[C@@H]2C1`: the cytotoxicity at 10 µM stood at 6.34%.

For `COCCC(=O)N1CCC2(COCc3cnc(NCC4CC4)nc32)C1` (stereo not given), the cytotoxicity at 10 µM is 6.24%.

As to `CC(C)n1[nH]c(=O)c2c1NC(=O)CSC2C1CCCCC1` (stereo not given), the cytotoxicity at 10 µM was -4.56%.

In the case of `CN1CCN(c2nsc(-c3cccnc3)c2C#N)CC1`, the cytotoxicity at 10 µM came to 0.916%.

Take `O=S(=O)(c1ccccc1F)N1CCCC(c2nccs2)C1` (stereo not given): the cytotoxicity at 10 µM is -11%.

On to `CC(=O)N1CCC(c2cc(C(F)(F)F)nc3nccn23)CC1`, for which the cytotoxicity at 10 µM is -2.11%.

Consider `COCCN1CCCC1c1nccnc1Nc1nccs1` (stereo not given), for which the cytotoxicity at 10 µM was -7.55%.

For the molecule `COc1cccc(CN2CC[C@H]3[C@@H](C2)[C@H](c2ccsc2)CN3C(C)=O)c1`, the cytotoxicity at 10 µM is -5.61%.

Regarding `CC(=O)N1CC2(CCN(Cc3ccc(Cl)cc3)CC2)Cc2ccccc21`, the cytotoxicity at 10 µM amounted to 14.2%.

`Cc1ccc(C(=O)N(C)S(C)(=O)=O)cc1Cl`: the cytotoxicity at 10 µM was -46.5%.

For the molecule `O=c1oc(-c2ccc(F)cc2)nn1CC1CCOC1` (stereo not given), the cytotoxicity at 10 µM turned out to be 5.53%.

With `CCC(c1ccccc1)S(=O)(=O)CCO` (stereo not given), the cytotoxicity at 10 µM was -136%.

Consider `CC(NC(=O)N1CCCN(CC(F)F)CC1)c1ccco1` (stereo not given), for which the cytotoxicity at 10 µM was -6.03%.

On to `CN(C)Cc1ccc(C(=O)N2CCCC(n3cccn3)C2)cc1` (stereo not given), for which the cytotoxicity at 10 µM is -0.798%.

`CCc1cnc(CN(C)C(C)C(=O)N2CCc3ccccc3C2)s1` (stereo not given): the cytotoxicity at 10 µM came out at 7.2%.

On to `Cc1c(NC(C)C(C)C)cccc1C(=O)NCc1ccnn1C` (stereo not given), for which the cytotoxicity at 10 µM is 57.6%.

As to `Cn1c(C2CCCCN2C(=O)CN2CCCC2=O)nc2ccccc21` (stereo not given), the cytotoxicity at 10 µM was -0.62%.

Turning to `CNC(=O)NC(=O)C(C)N1CCC(c2c[nH]c3ccc(OC)cc23)CC1` (stereo not given), the cytotoxicity at 10 µM was 12.5%.

In the case of `CC(NC(=O)CCn1cccn1)c1cccs1` (stereo not given), the cytotoxicity at 10 µM was -3.57%.

For `N#Cc1cc(NC(=O)c2ccncc2)ccc1N1CCC(O)CC1`, the cytotoxicity at 10 µM came to 7.48%.

As for `Cc1nc(C)c(C(=O)Nc2cccc(CN3CCC(CO)CC3)c2)o1`, the cytotoxicity at 10 µM was -154%.

As to `CCn1cc(S(=O)(=O)NC(=O)CCc2c[nH]c3ccccc23)cn1`, the cytotoxicity at 10 µM is -11.3%.

`Cc1cn2c(n1)C(CNCc1cccc3c1OCO3)CCC2` (stereo not given): the cytotoxicity at 10 µM was -0.372%.

For `CN1CCN(S(=O)(=O)c2cccc(C#N)c2)c2ccc(F)cc21`, the cytotoxicity at 10 µM was 2.98%.

Turning to `Cc1cc(N2CCC(NC(=O)CCC3CCCO3)CC2)nc(C)n1` (stereo not given), the cytotoxicity at 10 µM was -8.21%.

Consider `COCc1ccc(C(=O)NS(=O)(=O)c2ccc3c(c2)CCC(=O)N3)cc1`, for which the cytotoxicity at 10 µM was -1.89%.

On to `Clc1cc(Cl)cc(OCCN2CCC(n3cncn3)CC2)c1`, for which the cytotoxicity at 10 µM worked out at 10.8%.

On to `Cc1ccnc(NC(=O)C2CCN(CCCn3ccnc3)CC2)c1`, for which the cytotoxicity at 10 µM is -57.9%.

Take `COc1cccc(CN(C)Cc2nc(C(C)C)no2)c1`: the cytotoxicity at 10 µM was -43.6%.

As to `N#Cc1c(Cl)nsc1NCCCN1C(=O)COc2ccccc21`, the cytotoxicity at 10 µM amounted to 22.2%.

For `Clc1cccc(-c2noc(CCN3CCN(c4ccncc4)CC3)n2)c1`, the cytotoxicity at 10 µM is 24%.

Turning to `Cc1nc(C(=O)N2CC[C@@]3(C[C@@H](NS(C)(=O)=O)CCO3)C2)cs1`, the cytotoxicity at 10 µM was -66%.

Consider `CO[C@@H]1CCN(Cc2cccs2)[C@H]1Cc1ccncc1`, for which the cytotoxicity at 10 µM is -73.4%.

Take `CCC(CC)CN1CCC2(CCCN(c3ncccn3)C2)C1` (stereo not given): the cytotoxicity at 10 µM is -83.5%.

For `O=C(c1ccsc1)N1CCc2ncc(Cn3cncn3)n2CC1`, the cytotoxicity at 10 µM was -78%.

On to `Cn1cc(CNCC2Cn3nnc(-c4ccccc4)c3CO2)cn1` (stereo not given), for which the cytotoxicity at 10 µM is -4.66%.

In the case of `CC(C)NC(=O)N1CC(=O)c2sc(Nc3ccc(C#N)cc3)nc2C1`, the cytotoxicity at 10 µM was -7.77%.

For `CCN(Cc1ccncc1)C1CCCN(Cc2ccc(F)cc2Cl)C1` (stereo not given), the cytotoxicity at 10 µM stood at 7.94%.

For the molecule `CN(CCCc1ccccc1)C(=O)c1cn2c(n1)CNCC2`, the cytotoxicity at 10 µM was -52.4%.

For the molecule `CC(C)N1CCC(C(=O)NC[C@H]2CCc3ccccc3O2)CC1`, the cytotoxicity at 10 µM is 11.1%.

For the molecule `OC(c1ccccn1)C1CCN(Cc2cc3n(n2)CCNC3)CC1` (stereo not given), the cytotoxicity at 10 µM was found to be 15.4%.

On to `COc1ccc(-c2cc(N)ccn2)c(OC)c1OC`, for which the cytotoxicity at 10 µM was found to be 11.4%.

Take `COCCC(=O)N[C@H]1CC[C@H](Nc2nccc(-c3ccncc3)n2)C1`: the cytotoxicity at 10 µM is 11.5%.

Regarding `Cc1cc(CN2CCCC2)cc(Oc2ccc(C(F)(F)F)cn2)c1`, the cytotoxicity at 10 µM is -9.72%.

Regarding `CC(=O)N1CCc2[nH]cnc2C12CCN(C(=O)Cc1cccs1)CC2`, the cytotoxicity at 10 µM was 7.2%.

On to `Cc1nc(NC2CCS(=O)(=O)CC2)cc(C2CCCNC2)n1` (stereo not given), for which the cytotoxicity at 10 µM is -11%.

With `CCNC(=O)[C@@H]1C[C@H](N)CN1Cc1ccc(-c2cc[nH]n2)o1`, the cytotoxicity at 10 µM is -47.6%.

For `COc1ccc(-c2ccoc2)cc1CNC1CCCC1`, the cytotoxicity at 10 µM is -3.45%.

Regarding `CN(Cc1ccccc1)S(=O)(=O)N1C[C@@H](C(=O)O)[C@H](C2CC2)C1`, the cytotoxicity at 10 µM is -150%.

Turning to `CC(C)n1cc(C(=O)N2CCN(c3cccc(C(F)(F)F)c3)CC2)cn1`, the cytotoxicity at 10 µM came to 5.37%.

`Cc1ncsc1CCN(C)C(=O)CN1CCOC1=O`: the cytotoxicity at 10 µM was -15.3%.

With `Cn1ccnc1-c1cnn(CC(=O)Nc2ccnn2C)c1`, the cytotoxicity at 10 µM is -10.1%.

For `CN1CCCCCC1C(=O)N1CCN(c2ccccc2C#N)CC1` (stereo not given), the cytotoxicity at 10 µM was -7.17%.

Consider `CC(C)=CCC1(C(=O)O)CCCN(CCC(=O)NC2CC2)C1` (stereo not given), for which the cytotoxicity at 10 µM is -7.69%.

With `CCn1nc(C)c(CN2CCCC(c3ccc(C(=O)O)cc3)C2)c1C` (stereo not given), the cytotoxicity at 10 µM is -8.56%.

For `O=C(C1CC1)N1CCC(C(=O)N2CCC(c3ccc(F)cc3)C2)CC1` (stereo not given), the cytotoxicity at 10 µM is -46.3%.

For the molecule `NC(=O)c1cc2c(nc1Oc1cccc(CN3CCCC3)c1F)CCC2`, the cytotoxicity at 10 µM was -1.47%.

`CCc1cc(N2CCC(NC3CN4CCC3CC4)CC2)nc(N(C)C)n1` (stereo not given): the cytotoxicity at 10 µM was -2.12%.

Regarding `Cc1ccc(NC(=O)c2coc(C)n2)c(C)c1`, the cytotoxicity at 10 µM was -4.94%.

As to `COCc1ncc(CN(Cc2ccncc2)Cc2ccc(C)s2)cn1`, the cytotoxicity at 10 µM is -47%.

Consider `COc1ccc(-c2nccn2CC(O)CN2CCCC2)c(F)c1` (stereo not given), for which the cytotoxicity at 10 µM is 2.87%.

On to `O=C1CC2(CCN(Cc3ccc(Cl)s3)C2)C(=O)N1` (stereo not given), for which the cytotoxicity at 10 µM was -3.3%.

For the molecule `Cc1nnc(CCNC2CCN(c3ncnc4c(C)csc34)CC2)s1`, the cytotoxicity at 10 µM worked out at 20.7%.

Turning to `COc1ccc(-n2ccc(C(=O)NCCN3CCCC(C)C3)n2)cc1` (stereo not given), the cytotoxicity at 10 µM was -0.0158%.

As for `CC(C)c1nccn1C1CCCN(C(=O)CCc2cscn2)C1` (stereo not given), the cytotoxicity at 10 µM was -7.81%.

On to `CC(=O)N1CCCN(C(=O)c2ccc(=O)n(C)c2)c2ccccc21`, for which the cytotoxicity at 10 µM was -10.4%.

As to `CN1CCOC(CN(C(=O)CCc2cnn(C)c2)c2nccs2)C1` (stereo not given), the cytotoxicity at 10 µM was -10.2%.

As to `Nc1cc2c(nn1)CCN(C(=O)CCC1CCCCC1)C2`, the cytotoxicity at 10 µM stood at 6.5%.

Turning to `CCc1nc(CC(=O)N2CCCCC2Cn2cccn2)cs1` (stereo not given), the cytotoxicity at 10 µM was -17.6%.

Take `CC(NC(=O)NCCCN(C)S(C)(=O)=O)c1ccc(Cl)cc1` (stereo not given): the cytotoxicity at 10 µM was -2.24%.

Take `c1cc(CNCC2CNc3ccnn3C2)cc(N2CCOCC2)n1` (stereo not given): the cytotoxicity at 10 µM was -5.13%.

With `CC(=O)NCc1ccc(C(=O)N2CCCCC2Cn2cccn2)o1` (stereo not given), the cytotoxicity at 10 µM is -4.22%.

With `CNC(=O)C1CCN(C(=O)CCn2cccn2)CC1`, the cytotoxicity at 10 µM was -3.76%.

As to `CCC(CN1CCOCC1)n1cncc1-c1ccc2c(c1)CCN2CC` (stereo not given), the cytotoxicity at 10 µM was found to be 14.9%.

Regarding `O=C(C1CCCCC1)N1CCC2(CC1)CNCc1ccccc12`, the cytotoxicity at 10 µM was -6.13%.

`Fc1ccc(CN2CCO[C@H]3[C@H](Oc4ccccn4)CC[C@@H]32)cc1`: the cytotoxicity at 10 µM was 6.44%.

For `COc1ccc(CN2CC[C@@H]3[C@H]2CCC(=O)N3c2cnn(C)c2)cc1`, the cytotoxicity at 10 µM came out at 17.4%.

On to `CCOCc1cncc2c1CCN(C(=O)c1cscn1)C2`, for which the cytotoxicity at 10 µM is -107%.

As to `Fc1cnc(N2C[C@@H]3C[C@@H](c4nc(C5CC5)cs4)O[C@@H]3C2)nc1`, the cytotoxicity at 10 µM amounted to 22.8%.

Regarding `Fc1ccc(CN2CCCC3(COCCN(Cc4c[nH]nn4)C3)C2)cc1` (stereo not given), the cytotoxicity at 10 µM was 4.9%.

With `CN(Cc1ccco1)C[C@H]1OC[C@@H]2CCN(Cc3ccsc3)C[C@@H]21`, the cytotoxicity at 10 µM is -3.2%.

Take `COc1ccc(C[C@H]2CN(c3nnc(C)s3)CC[C@H]2OC)cc1`: the cytotoxicity at 10 µM is 8.04%.

For `CC1CCN(C(=O)[C@@H]2CC[C@@H]3[C@@H](CCN3c3ncc(F)cn3)O2)CC1`, the cytotoxicity at 10 µM was -0.359%.

On to `CCn1nnc2c1C(COCCN(C)C)CN(Cc1ccco1)C2` (stereo not given), for which the cytotoxicity at 10 µM is 1.86%.

With `c1cc(CN2CCO[C@H]3[C@H](OCC4CCCC4)CC[C@@H]32)ccn1`, the cytotoxicity at 10 µM came to 13.9%.

`CCC(=O)N1CCC2(CC1)CC(N1CCOCC1)c1cc(C)ccc12` (stereo not given): the cytotoxicity at 10 µM was -149%.

In the case of `CNC(=O)C1CCC2(CCN(c3nncs3)CC2)CO1` (stereo not given), the cytotoxicity at 10 µM worked out at 6.01%.

`CNC(=O)N1C[C@@H]2C[C@H](C(=O)Nc3ccccc3)[C@H](C1)O2`: the cytotoxicity at 10 µM is -2.24%.

Turning to `CN(C)C(=O)CN1C[C@H]2CC[C@@H](C1)N(Cc1cccc(Cl)c1Cl)C2`, the cytotoxicity at 10 µM is -5.3%.

As for `CCc1ncc(CN2C[C@@H]3CC[C@H]2CN(C(=O)C2CCC2)C3)cn1`, the cytotoxicity at 10 µM turned out to be 4.96%.
